Laboratory results taken from PMC10249106 (ACS Omega, 2023).

Columns and labels:
MCF-7 cells = assay: MTT cytotoxicity assay, MCF-7; format: cell-based; conditions: Homo sapiens, MCF7, 24 h, read-out: IC50 MCF-7
How it was run: (§1)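 Cells (ATCC via VACSERA) grown in RPMI-1640 with 10% FBS, penicillin 100 units/mL and streptomycin 100 μg/mL, 37 °C, 5% CO2. Seeded at 1.0 × 10^4 cells/well and held 48 h, then exposed to a range of test compound concentrations for 24 h. MTT (5 mg/mL solution) added for 4 h, formazan dissolved in DMSO, absorbance 570 nm. Run in triplicate; IC50 calculated. 5-FU reference.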

Pim-1 kinase = Pim-1 kinase (Homo sapiens, UniProt P11309); assay: Pim-1 kinase inhibition, luminescent ADP-Glo kinase assay; format: biochemical
HCT-116 cells = assay: MTT cytotoxicity assay, HCT-116; format: cell-based; conditions: Homo sapiens, HCT-116, 24 h, read-out: IC50 HCT-116
How it was run: as §1

PC3 cells = assay: MTT cytotoxicity assay, PC3; format: cell-based; conditions: Homo sapiens, PC-3, 24 h, read-out: IC50 PC3
How it was run: as §1

HepG2 cells = assay: MTT cytotoxicity assay, HepG2; format: cell-based; conditions: Homo sapiens, HepG2, 24 h, read-out: IC50 HePG2
How it was run: as §1

Sequence of Pim-1 kinase (P11309 whole entry): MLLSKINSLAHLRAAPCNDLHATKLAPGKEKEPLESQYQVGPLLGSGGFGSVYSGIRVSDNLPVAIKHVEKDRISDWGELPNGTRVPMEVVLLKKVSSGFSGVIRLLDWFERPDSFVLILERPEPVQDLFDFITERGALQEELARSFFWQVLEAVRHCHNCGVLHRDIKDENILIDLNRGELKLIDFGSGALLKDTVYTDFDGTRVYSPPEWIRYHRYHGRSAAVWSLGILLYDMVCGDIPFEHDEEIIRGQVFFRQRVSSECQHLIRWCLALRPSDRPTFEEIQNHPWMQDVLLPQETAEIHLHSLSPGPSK

Row | IC50 (Pim-1 kinase) [nM] | times more potent than A (Pim-1 inhibition) (Pim-1 kinase) [times] | fold less potent than quercetagetin (Pim-1 inhibition) (Pim-1 kinase) | SMILES | IC50 (MCF-7 cells) [µM] | IC50 (HCT-116 cells) [µM] | IC50 (PC3 cells) [µM] | IC50 (HepG2 cells) [µM]
1 | 460 ± 20 | 2 |  | N#Cc1c(-c2cc3ccccc3nc2Cl)cc(-c2ccc(Br)cc2)nc1Cl [4d, 6-(4-Bromophenyl)-2-chloro-4-(2-chloroquinolin-3-yl) nicotinonitrile] | 8.5 ± 0.42 | 8.35 ± 0.42 | 14.1 ± 0.7 | 6.95 ± 0.34
2 | 1240 ± 60 |  | about 2 fold | N#Cc1c(-c2cc3ccccc3nc2Cl)cc(-c2ccccc2)nc1Cl [4a, 2-Chloro-4-(2-chloroquinolin-3-yl)-6-phenylnicotinonitrile] | 75.7 ± 3.74 | 50 ± 2.44 | 35.3 ± 1.67 | 10 ± 0.49
3 | 2310 ± 110 |  |  | N#Cc1c(-c2cc3ccccc3nc2Cl)cc(-c2ccc(Cl)cc2Cl)[nH]c1=O [3e, 4-(2-Chloroquinolin-3-yl)-6-(2,4-dichlorophenyl)-2-oxo-1,2-dihydropyridine-3-carbonitrile] | 45.9 ± 2.18 | 50.7 ± 2.5 | 25.9 ± 1.25 | 11.6 ± 0.57
4 | 720 ± 30 |  |  | N#Cc1c(-c2cc3ccccc3nc2Cl)cc(-c2ccc(Br)cc2)[nH]c1=O [3d, 6-(4-Bromophenyl)-4-(2-chloroquinolin-3-yl)-2-oxo-1,2-dihydropyridine-3-carbonitrile] | 19.9 ± 0.96 | 20 ± 0.99 | 20.5 ± 0.97 | 16.2 ± 0.77
5 | 900 ± 40 |  |  | N#Cc1c(-c2cc3ccccc3nc2Cl)cc(-c2ccccc2)[nH]c1=O [3a, 4-(2-Chloroquinolin-3-yl)-2-oxo-6-phenyl-1,2-dihydropyridine-3-carbonitrile] | 60 ± 2.93 | 49.9 ± 2.36 | 26.9 ± 1.28 | 11.6 ± 0.57
6 | 790 ± 40 |  |  | COc1ccc(-c2cc(-c3cc4ccccc4nc3Cl)c(C#N)c(=O)[nH]2)cc1 [3c, 4-(2-Chloroquinolin-3-yl)-6-(4-methoxyphenyl)-2-oxo-1,2-dihydropyridine-3-carbonitrile] | 25.4 ± 1.2 | 18.3 ± 0.89 | 25.8 ± 1.3 | 14.1 ± 0.68
7 | 630 ± 30 |  |  | N#Cc1c(-c2cc3ccccc3nc2Cl)cc(-c2cccc(N)c2)nc1Cl [4b, 6-(3-Aminophenyl)-2-chloro-4-(2-chloroquinolin-3-yl) nicotinonitrile] | 19.2 ± 0.94 | 20.2 ± 0.96 | 15 ± 0.74 | 12 ± 0.59
8 | 610 ± 30 |  |  | COc1ccc(-c2cc(-c3cc4ccccc4nc3Cl)c(C#N)c(Cl)n2)cc1 [4c, 2-Chloro-4-(2-chloroquinolin-3-yl)-6-(4-methoxyphenyl) nicotinonitrile] | 15.7 ± 0.78 | 7.15 ± 0.35 | 13.6 ± 0.67 | 8.02 ± 0.38
9 | 1420 ± 70 |  | ~2.5 fold | N#Cc1c(-c2cc3ccccc3nc2Cl)cc(-c2ccc(Cl)cc2Cl)nc1Cl [4e, 2-Chloro-4-(2-chloroquinolin-3-yl)-6-(2,4-dichlorophenyl) nicotinonitrile] | 55.5 ± 2.71 | 65.1 ± 3.08 | 35.1 ± 1.73 | 11.5 ± 0.56
10 | 850 ± 40 |  |  | N#Cc1c(-c2cc3ccccc3nc2Cl)cc(-c2cccc(N)c2)[nH]c1=O [3b, 6-(3-Aminophenyl)-4-(2-chloroquinolin-3-yl)-2-oxo-1,2-dihydropyridine-3-carbonitrile] | 42.4 ± 2.13 | 30.9 ± 1.52 | 18.4 ± 0.89 | 12.4 ± 0.59
11 |  |  |  | O=c1[nH]cc(F)c(=O)[nH]1 [5-FU, 5-fluorouracil, reference compound] | 7.75 ± 0.37 | 8.01 ± 0.39 | 10.3 ± 0.5 | 9.42 ± 0.46
